The nature of the series: Dynamic light scattering. It counts as physicochemical. The settings on record: PBS with 1% DMSO. Summed up: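 Salicylaldehyde-tagged peptide and its alkyne precursor were dissolved in DMSO at several concentrations, then diluted 1:100 into PBS. Final samples were 5 µM, 125 nM and 10 nM in PBS (+1% DMSO). Aggregation was assessed by dynamic light scattering.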

Structures are written as SMILES. Values after ≈ are worked out from the molar mass of the structure shown. Non-standard residues stand in square brackets, D forms with d. Residues, ends and D or L forms follow the SMILES beside them. *: point of attachment. FITC = O=C1OC2(c3ccc(O)cc3Oc3cc(O)ccc32)c2ccc(NC(=S)*)cc21; Pra = C#CC[C@H](N)C(=O)O; βAla = NCCC(=O)O

The source of these data is paper PMC12694607 (RSC Chemical Biology, 2025).

What is called solubility (kinetic) is solubility judged after dilution from a stock solution rather than from solid. Take `C#CC[C@H](NC(=O)[C@H](Cc1ccccc1)NC(=O)CCNC(=S)Nc1ccc2c(c1)C(=O)OC21c2ccc(O)cc2Oc2cc(O)ccc21)C(=O)N[C@@H](C)C(=O)N[C@@H](CC(C)C)C(=O)N[C@@H](CC(=O)O)C(=O)N[C@@H](Cc1c[nH]c2ccccc12)C(=O)N[C@@H](CO)C(=O)N[C@@H](Cc1c[nH]c2ccccc12)C(=O)N[C@@H](CC(C)C)C(=O)N[C@@H](CCC(N)=O)C(=O)N[C@H](C(=O)N[C@@H](CCC(=O)O)C(N)=O)[C@@H](C)O` [Compound 6] ({FITC-βAla}-F[Pra]ALDWSWLQTE-NH2): the kinetic solubility was 0.125 µM (≈ 0.244 µg/mL).
